Test results: ChEMBL document CHEMBL1143122, “Novel analogs of D-e-MAPP and B13. Part 1: synthesis and evaluation as potential anticancer agents” (Bioorg Med Chem, 2008)

Assays:
[1] = test system: RPMI-8226; test: Antiproliferative activity against human RPMI8226 cells after 48 hrs; assay type: functional; conditions: RPMI-8226, 48 h
In short: (§1)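 NCI 60-cell screen. Cells were grown in RPMI 1640 with 5% FBS and 2 mM L-glutamine, then plated at 5,000–40,000 cells/well according to doubling time and preincubated for 24 h at 37 °C in 5% CO2. Compounds were dissolved in DMSO at 400× the top final concentration and tested at five 10-fold dilutions from 10−4 to 10−8 M for 48 h. Growth was read spectrophotometrically; GI50 is 50% net protein reduction.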

[2] = test system: NCI-H226; test: Antiproliferative activity against human NCI-H226 cells after 48 hrs; assay type: functional; conditions: NCI-H226, 48 h; in short: as §1
[3] = test system: K562; test: Antiproliferative activity against human K562 cells after 48 hrs; assay type: functional; conditions: K562, 48 h; in short: as §1
[4] = test system: SW-620; test: Antiproliferative activity against human SW620 cells after 48 hrs; assay type: functional; conditions: SW-620, 48 h
In short: (§2)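 NCI 60-cell-line screen. Lines grown in RPMI 1640 with 5% fetal bovine serum and 2 mM L-glutamine, plated at 5,000–40,000 cells/well according to doubling time, left 24 h at 37 °C in 5% CO2. Drug stocks in DMSO at 400-fold the top final concentration. Five 10-fold dilutions, 10−4 to 10−8 M, incubated 48 h. Growth read spectrophotometrically as net protein; GI50 taken as 50% reduction.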

[5] = test system: SF-539; test: Antiproliferative activity against human SF539 cells after 48 hrs; assay type: functional; conditions: SF-539, 48 h; in short: as §1
[6] = test system: Hs-578T; test: Antiproliferative activity against human HS578T cells after 48 hrs; assay type: functional; in short: as §1
[7] = test system: NCI-H522; test: Antiproliferative activity against human NCI-H522 cells after 48 hrs; assay type: functional; conditions: NCI-H522, 48 h; in short: as §1
[8] = test system: SK-MEL-5; test: Antiproliferative activity against human SKMEL5 cells after 48 hrs; assay type: functional; conditions: SK-MEL-5, 48 h; in short: as §1
[9] = test system: RXF 393; test: Antiproliferative activity against human RXF393 cells after 48 hrs; assay type: functional; conditions: RXF 393, 48 h; in short: as §1
[10] = test system: A549; test: Antiproliferative activity against human A549 cells after 48 hrs; assay type: functional; conditions: A549, 48 h; in short: as §1
[11] = test system: SF-268; test: Antiproliferative activity against human SF268 cells after 48 hrs; assay type: functional; conditions: SF-268, 48 h; in short: as §1
[12] = test system: OVCAR-4; test: Antiproliferative activity against human OVCAR4 cells after 48 hrs; assay type: functional; conditions: OVCAR-4, 48 h; in short: as §1
[13] = test system: MCF7; test: Antiproliferative activity against human MCF7 cells after 48 hrs; assay type: functional, cell-based; conditions: MCF7, 48 h
[14] = test system: MDA-MB-435; test: Antiproliferative activity against human MDA-MB-435 cells after 48 hrs; assay type: functional; conditions: Homo sapiens, MDA-MB-435, 48 h; in short: as §1
[15] = test system: COLO 205; test: Antiproliferative activity against human COLO205 cells after 48 hrs; assay type: functional; conditions: COLO 205, 48 h; in short: as §1
[16] = test system: HCC 2998; test: Antiproliferative activity against human HCC2998 cells after 48 hrs; assay type: functional; conditions: HCC 2998, 48 h; in short: as §1
[17] = test system: BT-549; test: Antiproliferative activity against human BT549 cells after 48 hrs; assay type: functional; conditions: BT-549, 48 h; in short: as §1
[18] = test system: ACHN; test: Antiproliferative activity against human ACHN cells after 48 hrs; assay type: functional; in short: as §1
[19] = test system: OVCAR-8; test: Antiproliferative activity against human OVCAR8 cells after 48 hrs; assay type: functional; conditions: OVCAR-8, 48 h; in short: as §1
[20] = test system: MCF7; test: Drug level in human MCF7 cells at 10 uM per 10^6 cells after 0.5 hrs; assay type: ADME, cell-based; conditions: mcf7, 0.5 h
In short: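 MCF7 cells kept in RPMI 1640 with 10% fetal calf serum at 37 °C, 5% CO2, then treated with 10 μM analog. Intracellular analog measured over time by HPLC-MS in positive-ion MRM mode. Quantified against calibration curves made by spiking an artificial matrix with standards plus internal standard, using analyte/IS peak-area ratios and linear regression. Reported as pmol per 1×10^6 cells.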

[21] = test system: NCI-H23; test: Antiproliferative activity against human NCI-H23 cells after 48 hrs; assay type: functional; conditions: NCI-H23, 48 h; in short: as §1
[22] = test system: HCT-116; test: Antiproliferative activity against human HCT116 cells after 48 hrs; assay type: functional; conditions: HCT-116, 48 h; in short: as §1
[23] = test system: OVCAR-3; test: Antiproliferative activity against human OVCAR-3 cells after 48 hrs; assay type: functional; conditions: OVCAR-3, 48 h; in short: as §1
[24] = test system: OVCAR-5; test: Antiproliferative activity against human OVCAR5 cells after 48 hrs; assay type: functional; conditions: OVCAR-5, 48 h; in short: as §1
[25] = Antiproliferative activity against human […] cells after 48 hrs; assay type: functional; in short: as §1
[26] = test system: Malme-3M; test: Antiproliferative activity against human MALME3M cells after 48 hrs; assay type: functional; in short: as §1
[27] = test system: CCRF-CEM; test: Antiproliferative activity against human CCRF-CEM cells after 48 hrs; assay type: functional; in short: as §1
[28] = test system: SNB-75; test: Antiproliferative activity against human SNB75 cells after 48 hrs; assay type: functional; conditions: SNB-75, 48 h; in short: as §1
[29] = test system: U-251; test: Antiproliferative activity against human U251 cells after 48 hrs; assay type: functional; conditions: U-251, 48 h; in short: as §2
[30] = read-out: Log LC50 (the source's name) (converted)

Compound: CCCCCCCCCCCCCCN[C@H](CO)[C@H](O)c1ccc([N+](=O)[O-])cc1.Cl
- GI50 [1]: 2.19 µM
- CC50 [1, 30]: > 100 µM
- TGI ([1]; read-out: Log TGI (converted)): 4.68 µM
- GI50 [2]: 10.5 µM
- CC50 [2, 30]: 100 µM
- TGI ([2]; read-out: Log TGI (converted)): 34.7 µM
- GI50 [3]: 1.86 µM
- LC50 [3]: 7.76 µM
- TGI ([3]; read-out: Log TGI (converted)): 3.8 µM
- GI50 [4]: 2 µM
- LC50 (concentration killing 50% of cells) [4]: 100 µM
- TGI ([4]; read-out: Log TGI (converted)): 4.68 µM
- GI50 [5]: 1.66 µM
- LC50 [5]: 6.03 µM
- TGI ([5]; read-out: Log TGI (converted)): 3.16 µM
- GI50 [6]: 2.09 µM
- LC50 [6]: 100 µM
- TGI ([6]; read-out: Log TGI (converted)): 5.25 µM
- GI50 [7]: 2 µM
- TGI ([7]; read-out: Log TGI (converted)): 3.98 µM
- GI50 [8]: 2.45 µM
- CC50 [8, 30]: > 100 µM
- TGI ([8]; read-out: Log TGI (converted)): 7.08 µM
- GI50 [9]: 1.82 µM
- CC50 [9, 30]: 8.32 µM
- TGI ([9]; read-out: Log TGI (converted)): 3.89 µM
- GI50 [10]: 3.55 µM
- CC50 [10, 30]: > 100 µM
- TGI ([10]; read-out: Log TGI (converted)): 19.5 µM
- GI50 [11]: 2.09 µM
- LC50 [11]: > 100 µM
- TGI ([11]; read-out: Log TGI (converted)): 4.9 µM
- GI50 [12]: 1.91 µM
- LC50 [12]: 6.76 µM
- TGI ([12]; read-out: Log TGI (converted)): 3.55 µM
- GI50 [13]: 1.91 µM
- TGI ([13]; read-out: Log TGI (converted)): 3.47 µM
- GI50 [14]: 1.91 µM
- LC50 [14]: 5.75 µM
- TGI ([14]; read-out: Log TGI (converted)): 3.31 µM
- GI50 [15]: 1.78 µM
- TGI ([15]; read-out: Log TGI (converted)): 3.55 µM
- GI50 [16]: 2.4 µM
- CC50 [16, 30]: 29.5 µM
- TGI ([16]; read-out: Log TGI (converted)): 5.62 µM
- GI50 [17]: 1.51 µM
- LC50 [17]: 5.62 µM
- TGI ([17]; read-out: Log TGI (converted)): 2.88 µM
- GI50 [18]: 1.86 µM
- CC50 [18, 30]: 6.17 µM
- TGI ([18]; read-out: Log TGI (converted)): 3.39 µM
- GI50 [19]: 2.29 µM
- CC50 [19, 30]: > 100 µM
- TGI ([19]; read-out: Log TGI (converted)): 5.62 µM
- Drug uptake [20]: 3600 pmol
- GI50 [21]: 14.5 µM
- CC50 [21, 30]: 83.2 µM
- TGI ([21]; read-out: Log TGI (converted)): 34.7 µM
- GI50 [22]: 1.95 µM
- LC50 [22]: 6.17 µM
- TGI ([22]; read-out: Log TGI (converted)): 3.47 µM
- GI50 [23]: 8.13 µM
- LC50 [23]: 100 µM
- TGI ([23]; read-out: Log TGI (converted)): 30.9 µM
- GI50 [24]: 3.72 µM
- CC50 [24, 30]: 72.4 µM
- TGI ([24]; read-out: Log TGI (converted)): 14.1 µM
- GI50 [25]: 2 µM
- LC50 [25]: 8.91 µM
- TGI ([25]; read-out: Log TGI (converted)): 4.27 µM
- GI50 [26]: 2.45 µM
- LC50 [26]: 9.55 µM
- TGI ([26]; read-out: Log TGI (converted)): 4.9 µM
- GI50 [27]: 2 µM
- TGI ([27]; read-out: Log TGI (converted)): 3.98 µM
- GI50 [28]: 3.98 µM
- CC50 [28, 30]: 60.3 µM
- TGI ([28]; read-out: Log TGI (converted)): 26.9 µM
- GI50 [29]: 1.86 µM
- TGI ([29]; read-out: Log TGI (converted)): 3.47 µM
